Measured values collected from several papers.
Target: BDNF/NT-3 growth factors receptor (NTRK2, Homo sapiens, UniProt Q16620)

SMILES	read-out	action	technique	concentration	quantity	result
CCCOc1ccc([C@@H]2[C@@H](C(=O)O)[C@H](c3ccc4c(c3)OCO4)CN2CC(=O)Nc2c(CC)cccc2CC)cc1	cell-free assay		competition with immobilised ligand	1 µM	remaining binding	100%
Cc1cnc(NC2CCOCC2)nc1-n1cnc(C(=O)NC(CN)c2cc(F)cc(Cl)c2)c1 (centres unmarked)	enzyme activity	inhibitor	radiometric	1 µM	remaining activity	110%
O=C1NC(=O)c2cc(Nc3ccc(F)cc3)c(Nc3ccc(F)cc3)cc21	cell-free assay			0.5 µM	remaining signal	91.9%
CC1=C(C#N)[C@@H](c2ccc3[nH]nc(C)c3c2)C(C#N)=C(c2ccc(Cl)cc2)N1	cell-free assay		competition with immobilised ligand	1 µM	remaining binding	85.2%
CC(C)(C)c1nc2c(s1)c1nc(N)ncc1c1ccc(NS(=O)(=O)c3c(F)cccc3F)c(F)c12	enzyme activity	inhibitor	radiometric	1 µM	remaining activity	65%
O=C(Nc1cccc(C(=O)Nc2ccc3[nH]ncc3c2)c1)Nc1ccccc1Cl	enzyme activity	inhibitor	FRET	1 µM	inhibition	20.6%
COc1cc(Cl)c(C(=O)N[C@@H](CN[C@H]2CC[C@@H](N)CC2)Cc2ccc(C#N)cc2)cc1-c1ccc(CN[C@H](C)c2ccc(C)cc2)o1	enzyme activity	inhibitor		1 µM	remaining activity	64%
C[C@@H]1CN(c2cc(-c3n[nH]c4ccc(OC5(C)CC5)cc34)ncn2)C[C@H](C)O1	cell-free assay		competition with immobilised ligand	0.1 µM	remaining binding	67%
O=C(Nc1ccc(C(F)(F)F)cc1)Nc1cccc(C(=O)Nc2ccc3[nH]nc(-c4ccccc4)c3c2)c1	enzyme activity	inhibitor	FRET	1 µM	inhibition	14.7%
O=C(Nc1cnn(-c2csc(C(=O)NC3COC3)c2)c1)Nc1ccccc1Cl	enzyme activity	inhibitor		5 µM	remaining activity	84.2%
O=C(Nc1cccc(F)c1)Nc1cccc(C(=O)Nc2ccc3[nH]ncc3c2)c1	enzyme activity	inhibitor	FRET	1 µM	inhibition	19.3%
Cc1ccc(Nc2nccc(N(C)c3ccc4c(C)n(C)nc4c3)n2)cc1S(N)(=O)=O	cell-free assay			0.5 µM	remaining signal	91.5%
O=C(Nc1ccc(I)cc1)Nc1cccc(C(=O)Nc2ccc3[nH]ncc3c2)c1	enzyme activity	inhibitor	FRET	1 µM	inhibition	15.9%
Cc1ccc(NC(=O)c2ccc(C)c(C(F)(F)F)c2)cc1C#Cc1nn(C2CCC(O)CC2)c2ncnc(N)c12 (centres unmarked)	cell-free assay			10 µM	remaining signal	4%
CCC(=O)N[C@@H]1CC[C@H](C(=O)N(C)c2ccc(-c3nc4ccccc4o3)cc2)C1	cell-free assay		competition with immobilised ligand	1 µM	remaining binding	100%
CCCOc1ccc(OC)c(F)c1C(=O)c1ccc(C(=O)N[C@@H]2CNC[C@H]2NC(=O)c2ccc3[nH]ncc3c2)cc1	enzyme activity	inhibitor		10 µM	remaining activity	71%
O=C(Nc1ccc2[nH]ncc2c1)c1cccc(NC(=O)c2cc(C(F)(F)F)ccc2F)c1	enzyme activity	inhibitor	FRET	1 µM	inhibition	13.5%
Cc1ccc(NC(=O)c2ccc(CN3CCN(C)CC3)cc2)cc1Nc1nc(-c2cccnc2)cs1	cell-free assay			0.5 µM	remaining signal	101%
Cc1nccc(COC(=O)N2C[C@@H]3[C@@H](CNC(=O)c4ccc5[nH]nnc5c4)[C@@H]3C2)n1	cell-free assay		competition with immobilised ligand	1 µM	remaining binding	100%
CCN(CC)CCNC(=O)c1c(C)[nH]c(/C=C2\C(=O)Nc3ccc(F)cc32)c1C	cell-free assay			0.3 µM	inhibition	70%
Cc1ccc(C(=O)NCc2ccsc2)cc1C#Cc1cn(C(C)C)c2ncnc(N)c12	enzyme activity	inhibitor		1 µM	activity vs control	58%
O=C(Nc1cccc(C(=O)Nc2ccc3[nH]ncc3c2)c1)Nc1ccccc1C(F)(F)F	enzyme activity	inhibitor	FRET	1 µM	inhibition	25.7%
Cc1cc(C)c(-n2ccn3nc(-c4cccnc4)cc23)cc1NC(=O)c1cc(C#N)cc(S(F)(F)(F)(F)F)c1	cell-free assay		competition with immobilised ligand	0.1 µM	remaining binding	54.8%
Oc1cccc(-c2nc(N3CCOCC3)c3oc4ncccc4c3n2)c1	cell-free assay			0.5 µM	remaining signal	90.2%
O=C(Nc1cccc(C(=O)Nc2ccc3[nH]ncc3c2)c1)Nc1cccc(C(F)(F)F)c1	enzyme activity	inhibitor	FRET	1 µM	inhibition	24.5%
CN(c1ccnc(CNc2nc(Nc3ccc4c(c3)CC(=O)N4)ncc2C(F)(F)F)n1)S(C)(=O)=O	cell-free assay		competition with immobilised ligand	1 µM	remaining binding	21%
O=C(Nc1cnn(-c2csc(C(=O)NC3COC3)c2)c1)Nc1c(F)cccc1Cl	enzyme activity	inhibitor		5 µM	remaining activity	91.5%
O=C(Nc1ccc(C(F)(F)F)cc1)Nc1cccc(C(=O)Nc2ccc3[nH]ncc3c2)c1	enzyme activity	inhibitor	FRET	1 µM	inhibition	14%
C[C@H](c1ccc(F)cc1)N(Cc1cccc(C(=O)O)c1)C(=O)c1cnc2ccccc2c1	cell-free assay		competition with immobilised ligand	1 µM	remaining binding	100%
